Results of several laboratories.
Lines come from different studies, so protocols differ.
Target: Serine/threonine-protein kinase/endoribonuclease IRE1 (ERN1, Homo sapiens, UniProt O75460)

FC(F)(F)Oc1cccc(-c2cnc3ccc(-c4ccncc4)nn23)c1
remaining binding (cell-free assay; competition with immobilised ligand; 5 µM): 79%

CCOCCn1cc(C(=O)Nc2ccc(-n3nc(-c4cccnc4)cc3C(F)(F)F)cn2)ccc1=O
remaining binding (cell-free assay; competition with immobilised ligand; 1 µM): 87%

Cc1cnc(Nc2ccc(C(=O)N3CCC(N4CCCC4)CC3)cc2)nc1-c1cc2ccccc2s1
remaining binding (binding; competition with immobilised ligand; 1 µM): 24%

CCN1CCN(Cc2ccc(C(=O)Nc3ccc(C)c(Oc4ccc5c(c4)CC(=O)N5)c3)cc2C(F)(F)F)CC1
remaining binding (binding; competition with immobilised ligand; 1 µM): 100%

O=C(NCC1CCOCC1)c1n[nH]cc1NC(=O)c1c(F)cccc1F
remaining binding (binding; competition with immobilised ligand; 1 µM): 65%

CCCCN(CCCC)C(=O)CN1C[C@@H](c2cc(OC)c3c(c2)OCO3)[C@H](C(=O)O)[C@H]1CC(C)(C)CCC
remaining binding (cell-free assay; competition with immobilised ligand; 1 µM): 100%

CC1CCCN1c1nccc(-c2cnn3ncccc23)n1 (stereo not drawn)
remaining binding (binding; 1 µM): 100%

CNC(=O)Nc1ccc2c(c1)CC[C@@]21OC(=O)N(CC(=O)N(Cc2ccc(F)cc2)[C@@H](C)C(F)(F)F)C1=O
remaining binding (cell-free assay; competition with immobilised ligand; 1 µM): 56%

COc1ccnn2ncc(-c3ccnc(N(C)C)n3)c12
remaining binding (binding; 1 µM): 100%

CN1CCN(c2cnc3c(C4CCN(C(=O)c5ccc(OC(F)(F)F)cc5N)CC4)ncnc3c2)CC1
remaining binding (cell-free assay; competition with immobilised ligand; 1 µM): 99%

CN(CCCC(F)(F)F)c1nccc(-c2cnn3ncccc23)n1
remaining binding (binding; 1 µM): 97%

COc1cnc(Nc2cccc(S(N)(=O)=O)c2)nc1N1CCN(c2ccccc2)C(=O)C1
remaining binding (binding; competition with immobilised ligand; 1 µM): 78%

O=C(c1ccc(Nc2ncc(Cl)c(-c3ccc(Cl)s3)n2)cc1)N1CCC(N2CCCC2)CC1
remaining binding (binding; competition with immobilised ligand; 1 µM): 35%

CN(C)c1nccc(-c2cnc3ncccn23)n1
remaining binding (binding; 1 µM): 60%

c1cncc(-c2cccc(Nc3nccc(NC4CCCCC4)n3)c2)c1
remaining binding (binding; competition with immobilised ligand; 10 µM): 44%

O=C(c1ccc(Nc2ncc(Cl)c(-c3cc4ccccc4s3)n2)cc1)N1CCC(N2CCCC2)CC1
remaining binding (binding; competition with immobilised ligand; 1 µM): 37%

C=CC(=O)N1CCC(C(=O)NCC(=O)N2CCN(c3nc(-c4cnc(N)nc4C(F)F)nc(N4CCOCC4)n3)CC2)CC1
remaining binding (binding; competition with immobilised ligand; 1 µM): 100%

N[C@H]1CCN(c2nccc(-c3cnn4ncccc34)n2)C1
remaining binding (binding; 1 µM): 98%

COc1cccc(CNC(=O)c2nc3scc(COCc4ccc(C(=O)O)cc4)c3c(=O)[nH]2)c1
remaining binding (cell-free assay; competition with immobilised ligand; 1 µM): 89.7%

c1cnn2ncc(-c3ccnc(N4CCC45COC5)n3)c2c1
remaining binding (binding; 1 µM): 69%

CCCOc1ccc([C@H]2[C@H](C(=O)O)[C@@H](c3ccc4c(c3)OCO4)CN2CC(=O)Nc2c(CC)cccc2CC)cc1
remaining binding (cell-free assay; competition with immobilised ligand; 1 µM): 86%
